A selection: hits, their analogues and other compounds. The true share with any hit is near 1.9%.
SENP1 inh: SENP1 (human) catalytic domain inhibition; Q9P0U3; recombinant SENP1 catalytic domain, CyPet-SUMO1-YPet FRET cleavage; inhibition, % at 10 µM; 360,000 tested, 0.21% active;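 active means inhibition at least 30% at 10 µM, raw YFP signal under a set limit, fluorescence ratio 0.5 to 1.5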
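Test system: recombinant human SENP1 catalytic domain, His6-tagged / Medium: pH 8 Tris buffer with EDTA, NaCl, BME, BSA, NP40, catalase / Also added: SUMO1 FRET substrate flanked by Cypet and Ypet, 25 nM / Times: 50 min reaction at room temperature / Signal: FRET, CFP and YFP emission / Control set: no-enzyme low control and enzyme-plus-DMSO high control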
ADAM17 inh: ADAM17 inhibition, QFRET primary screen; P78536; recombinant ADAM17, EDANS/DABCYL FRET peptide cleavage; inhibition, % at 6.95 µM; 370,000 tested, 0.83% active; AID 720648;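 active means inhibition above the mean of compounds lying between control limits plus 3 SD, set per campaign, cut at about 8.5% in these data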
Target sequence (P78536 215-824 limits assumed): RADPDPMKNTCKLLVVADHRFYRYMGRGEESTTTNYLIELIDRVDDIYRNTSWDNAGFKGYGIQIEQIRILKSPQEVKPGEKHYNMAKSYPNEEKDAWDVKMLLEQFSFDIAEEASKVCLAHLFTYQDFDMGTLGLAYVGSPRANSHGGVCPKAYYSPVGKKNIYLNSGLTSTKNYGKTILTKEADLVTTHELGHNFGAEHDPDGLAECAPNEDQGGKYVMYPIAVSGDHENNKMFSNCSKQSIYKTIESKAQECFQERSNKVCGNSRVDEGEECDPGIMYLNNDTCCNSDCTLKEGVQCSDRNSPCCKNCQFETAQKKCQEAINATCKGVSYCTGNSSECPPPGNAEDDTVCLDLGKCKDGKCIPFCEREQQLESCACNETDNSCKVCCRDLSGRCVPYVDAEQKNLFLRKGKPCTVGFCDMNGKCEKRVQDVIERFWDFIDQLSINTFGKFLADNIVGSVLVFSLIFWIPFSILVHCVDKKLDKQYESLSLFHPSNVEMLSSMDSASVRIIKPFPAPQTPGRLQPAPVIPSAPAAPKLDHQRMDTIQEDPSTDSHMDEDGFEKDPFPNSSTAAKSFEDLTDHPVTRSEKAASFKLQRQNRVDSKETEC
FAS TE block: inhibitors of human fatty acid synthase thioesterase domain | recombinant FAS-TE, OMFH fluorogenic substrate, fluorescence endpoint | inhibition, % at 15 µM | 360,000 tested, 0.67% active | AID 602261;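 active means compounds whose normalised, plate-corrected inhibition of enzyme fluorescence in the single-dose primary screen is 50% or more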
ADAM10 inh: ADAM10 inhibition, QFRET primary screen; O14672; recombinant ADAM10, EDANS/DABCYL FRET peptide cleavage, 3 h; inhibition, % at 7 µM; 370,000 tested, 0.62% active; AID 720582;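 active means inhibition above a per-campaign cutoff equal to the mean of compounds falling between control-based bounds plus 3 SD, cut at about 20% in these data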
FAS-TE inh conf: FAS thioesterase (human) inhibition, confirmation; inhibition, % at 15 µM; 2,300 tested, 45% active; AID 624325; shares compounds with FAS TE block; recombinant FAS-TE, OMFH fluorogenic substrate, fluorescence;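 active means compounds inhibiting the enzyme by at least 50% at 15 µM in any one of the replicates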
Numbers stand for hits; – = inactive; · = no result given.

SMILES	SENP1 inh	ADAM17 inh	FAS TE block	ADAM10 inh	FAS-TE inh conf
COc1ccc2nc3n(c(=O)c2c1)-c1cc2ccccc2cc1C(=O)NC3Cc1ccc(O)cc1 (configuration not stated)	–	–	–	–	·
C=CCN1[C@H](C)COc2cc(N3CCCC3)ccc2S1(=O)=O	·	–	·	–	·
COc1ccc(NC(=O)O[C@@H](C)[C@@H]2CN3CCc4c([nH]c5ccc(-c6ccc(OC)cc6)cc45)[C@@H]3C[C@@H]2N(C)C(=O)Nc2ccc(OC)cc2)cc1	–	–	54	–	–
CCn1c(=O)c([N+](=O)[O-])c(N2CCN(Cc3ccc4c(c3)OCO4)CC2)c2ccccc21	–	–	88	–	81
CCC(C)c1ccc2oc(-c3ccc(NC(=O)Cn4cnc5c(=O)n(C)c(=O)n(C)c54)cc3)nc2c1 (configuration not stated)	–	–	72.9	–	–
Cc1ccc2c(c1)[C@H]1[C@H](CO2)[C@H](c2ccccc2)[C@]2(C)C(=O)Nc3ccccc3C(=O)N12	–	–	53	–	–
CCOC1=C2[C@@H](CN(S(=O)(=O)c3ccc(C)cc3)[C@H]2c2ccccc2Cl)[C@H]2C(=O)NC(=O)[C@H]2C1	–	–	–	–	·
CCOc1ccc(S(=O)(=O)N2CCC(C(=O)Nc3ccc(C)c(S(=O)(=O)N4CCOCC4)c3)CC2)cc1	–	–	51.7	–	–
CCN(C(=O)COC(=O)c1cccc2ccccc12)c1c(N)n(Cc2ccccc2)c(=O)[nH]c1=O	–	–	–	–	·
CC(=O)Nc1ccc(NC(=O)COC(=O)c2cc([N+](=O)[O-])ccc2N2CCOCC2)cc1	–	–	–	–	·
N#Cc1cc2ccc(N3CCOCC3)cc2cc1C#N	–	–	74	–	62
O=C(NCCCc1ccccc1)c1cc([N+](=O)[O-])ccc1Cl	–	–	83.8	–	89.8
C[C@@H]1CN([C@H](C)CO)S(=O)(=O)c2ccc(C#Cc3ccccc3F)cc2O[C@@H]1CN(C)C(=O)Cc1ccccc1	–	–	70	–	41
Cc1cccc(C(=O)Nc2nc3ncccn3c2-c2ccc(F)c(F)c2)c1	·	–	·	–	·
COc1cccc2cc(C(=O)NCCc3ccccc3)c(=O)oc12	–	–	–	–	·
Cc1ccc2c(c1)C(=O)CCN2	–	–	–	–	·
O=C1CCC[C@H]2C[C@H](NCc3cccc(F)c3)CC[C@]23CCCN13	·	–	·	–	·
CCCCC(CC)C(=O)Nc1ccccc1C#N (configuration not stated)	–	–	–	–	·
CC(C)(C)OC(=O)N1CCC(c2cc(=O)n3[nH]cc(C(=O)Nc4ccc(F)c(Cl)c4)c3n2)CC1	–	–	77	–	64
Cc1ccc2cc(COC(=O)c3cccc([N+](=O)[O-])c3)c(=O)[nH]c2c1	–	–	63	–	–
COC(=O)C1=C(C)N(Cc2ccc(C(F)(F)F)cc2)C(=NCc2ccccc2C(F)(F)F)NC1c1cccc(Cl)c1 (configuration not stated)	·	–	·	–	·
O=C(Nc1ccc(S(=O)(=O)N2CCCC2)cc1)N1c2ccccc2Sc2ccccc21	–	–	76	–	–
N=c1n(Cc2ccc(Cl)cc2)c2ccccc2n1CC(O)COc1ccccc1 (configuration not stated)	–	–	–	–	·
S=C(Nc1ccccc1Cl)OCCN1CCCC12CCC(c1ccccc1)CC2 (configuration not stated)	·	–	·	–	·
COC(=O)[C@]1(Cc2ccccc2)N[C@H](CN(C)S(=O)(=O)c2ccc(C(C)(C)C)cc2)[C@@H]2C(=O)N(Cc3ccccc3)C(=O)[C@@H]21	–	–	55	–	–
O=C1C=CC(=Nc2ccc(F)cc2)O1	–	–	–	–	·
CCCCC(CC)C(=O)Nc1cc([N+](=O)[O-])ccc1F (configuration not stated)	–	–	79	–	71
CCc1noc(C)c1C(=O)OC(C)C(=O)Nc1cc([N+](=O)[O-])ccc1OC (configuration not stated)	–	–	75	–	–
COC1=C[C@H](C(=O)NCCOC(C)=O)[C@H](C)[C@@H](c2ccccc2)CC1=O	·	–	·	–	·
COc1ccc([N+](=O)[O-])cc1NC(=O)Cc1ccc(Cl)cc1	–	–	81	–	–

Compound activity (PubChem)
